Bioassay records: PubChem, several laboratories
Shown are actives, neighbours in structure and some others; about 2.6% of the full set was active somewhere.
Platelet DG rel – inhibitors of platelet dense granule secretion, primary screen, cell-based, MLPCN, human platelets | human platelet-rich plasma, SFLLRN dense granule ATP release, luminescence | inhibition, %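 (compounds screened at 7.5 µM in platelet-rich plasma)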 | 300,000 tested, 0.22% active;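 active = mean replicate score, as percent of positive control, at or above 50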
TAAR1 ag – human TAAR1 agonists, primary screen, Fluo-8 calcium fluorescence, CHO RD-HGA16 cells; Trace amine-associated receptor 1 (Homo sapiens), Q96RJ0; AID 624467, 2012; activation, % at 3 µM; vehicle wells 0%, saturating PEA agonist 100%; 360,000 tested, 0.99% active;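 active = activation above the mean activation of all test compounds in the run plus 3 SD, cut at about 38% in these data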
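Test system: RD-HGA16 (CHO) cells co-expressing Gα16 and hTAAR1; dosing: one-point dosing at 3 µM (nominal); timing: 17-24 h seeding, 75 min 37 °C dye, 30 min RT; signal: kinetic Fluo-8 calcium fluorescence; read-out basis: % activation relative to PEA EC100 response; controls: DMSO and PEA EC100; replicates: n 1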
VLA-4 inh – inhibition in human VLA-4 binding assay, primary screen, VLA-4 allosteric modulator project, MLPCN library, flow cytometry, VLA-4 expressing cells. ligand binding flow cytometry. Integrin alpha-4 (Homo sapiens), P13612. inhibition, % (about 7 µM as worked out from the volumes in the protocol). 330,000 tested, 0.2% active; in the data active = inhibition above about 50%
TAAR1 antagonist – human TAAR1 antagonists, primary screen, Fluo-8 calcium fluorescence, CHO RD-HGA16 cells; Trace amine-associated receptor 1 (Homo sapiens), Q96RJ0; antagonist; inhibition, % at 3 µM; 360,000 tested, 1.5% active; AID 624466, 2012;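 active = inhibition above a per-plate cutoff, the mean inhibition of test compounds on that plate plus 3 SD, cut at about 49% in these data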;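 also: 0% = DMSO plus EC80 beta-PEA response and 100% = DMSO alone without agonist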
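Test system: RD-HGA16 CHO cells with stable hTAAR1 and Gα16 / Probe or stimulus: EC80 β-phenethylamine stimulus / Times: seeding 17-24 h prior, 75-min 37 °C, 30-min RT dye loading / Detection: Fluo-8 calcium-sensitive fluorescence / Read-out basis: % inhibition scaled between DMSO and EC80 PEA controls / Repeats: singlicate, one well per test compound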
Rce1 inh – yeast Rce1p protease inhibitors, primary screen, biochemical, fluorescence, cell-free homogeneous; CAAX prenyl protease 2 (Saccharomyces cerevisiae (strain ATCC 204508 / S288c)), Q03530; yeast membranes, quenched prenylated peptide cleavage fluorescence; 290,000 tested, 0.27% active; calls only; AID 2563, 2010;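 active = fall in fluorescence gain of 50% or more versus controls, with final raw signal at or below 3038400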;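 also: plate controls were neutral control wells for no effect and wells lacking membranes for full effect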
Target sequence (Q03530 whole entry, looked up): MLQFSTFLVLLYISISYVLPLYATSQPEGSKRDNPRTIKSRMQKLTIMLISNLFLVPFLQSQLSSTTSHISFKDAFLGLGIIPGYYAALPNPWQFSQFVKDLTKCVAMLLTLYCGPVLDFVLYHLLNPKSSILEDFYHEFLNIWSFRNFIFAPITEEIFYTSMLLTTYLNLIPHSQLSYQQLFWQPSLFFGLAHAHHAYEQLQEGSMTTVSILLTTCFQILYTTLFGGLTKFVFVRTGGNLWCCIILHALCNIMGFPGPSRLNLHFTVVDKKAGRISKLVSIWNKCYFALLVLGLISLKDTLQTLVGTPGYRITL
* hit, by the source's call; i = inactive; x = not tested or not shown; + = active, no number.

SMILES | Platelet DG rel | TAAR1 ag | VLA-4 inh | TAAR1 antagonist | Rce1 inh
COc1ccc(S(=O)(=O)N2CCC(C(=O)NCCc3ccccc3)CC2)cc1 | -3 | 7 | -6 | -4 | i
CCc1ccc(NC(=O)C(C)OC(=O)/C=C/c2ccc(O)c(OC)c2)cc1 (centres undefined) | x | 111* | -2 | 82* | x
O=C(CN1CCN(S(=O)(=O)c2ccccc2C(F)(F)F)CC1)NCc1cccs1 | 0 | 2 | -3 | -9 | i
CC1CCN(CCCOc2ccc(Br)cc2Cl)CC1 | -9 | 39* | -3 | 2 | i
O=C(Nc1ccc(C(=O)N2CCCC2)cc1)c1ccccc1Br | -9 | 1 | -3 | -21 | i
CCO[C@@H]1OC(C(=O)NCc2ccccc2)=C[C@H](c2ccc3c(c2)OCO3)[C@H]1CCCO | -5 | 10 | 17 | -11 | i
COc1ccc2[nH]c(=O)c(CN(Cc3cccs3)S(=O)(=O)c3cccc4nsnc34)cc2c1 | -2 | 21 | -9 | 53* | i
CCN=C1SC(C(=O)Nc2cccc(Cl)c2)CC(=O)N1CC (centres undefined) | 2 | 23 | 0 | 58* | i
COc1cccc(CNc2nc(NCc3ccccc3)nc3ccsc23)c1 | x | 49* | x | 96* | x
Cc1ccc(C(=O)NCC(c2ccco2)N2CCc3ccccc3C2)cc1C (centres undefined) | x | 12 | 6 | -28 | i
CCNC(=S)NNC(=O)CCn1cc(C)cn1 | -8 | 1 | 16 | -11 | +
CCc1nonc1NC(=O)c1oc2c(C)c(C)ccc2c1C | -3 | -5 | -11 | -32 | i
O=C1C=CC(=O)N1Cc1ccccc1 | 5 | 1 | 54* | -14 | i
COC(=O)c1cc(NC(=O)Nc2cccc(Cl)c2)ccc1Cl | 2 | 10 | 16 | 60* | i
CCCCn1c(N)c(N(CCC(C)C)C(=O)c2sc3nc4n(c(=O)c3c2C)CCC4)c(=O)[nH]c1=O | 0 | 0 | -5 | 9 | i
CN(C)CCNC(=O)c1c(NC(=O)c2ccccc2)sc2c1CCCC2 | -10 | 1 | 7 | -7 | i
CCCOC(=O)c1ccc(OCC(O)Cn2c(C)nc3ccccc32)cc1 (centres undefined) | 20 | 6 | x | 54* | i
Nc1ccccc1C(=O)C[C@H](N)C(=O)O | x | 7 | x | -16 | x
COc1ccc(C(=O)NC(=S)NNC(=O)c2ccco2)cc1 | -2 | 7 | -8 | -8 | x
COc1ccc(C(=O)N2CCCCC2c2cc(C(=O)NCc3ccc(Cl)c(Cl)c3)no2)cc1 (centres undefined) | x | 2 | x | 4 | x
O=C1CN(C(=O)c2ccccc2Br)C(c2ccc(F)cc2)c2cc(F)ccc2N1 (centres undefined) | 11 | 41* | 3 | 8 | i
CC1=C(C(N)=O)C(c2cccs2)n2ncnc2N1 (centres undefined) | 8 | 0 | 0 | -14 | i
CCOC(=O)[C@]12CCCC=C1N(Cc1cccc3ccccc13)C(=O)[C@H](CC(=O)NCCCCc1ccccc1)C2 | x | 8 | x | -10 | x
CCOC(=O)C1CCN(C2=C(NS(=O)(=O)c3ccc(Cl)cc3)C(=O)c3ccccc3C2=O)CC1 | 5 | -2 | 6 | 31 | i
Cc1ccc(S(=O)(=O)N2CCCCC2)cc1NCC(=O)Nc1ccc(Br)cc1F | x | 7 | x | 57* | x
SMILES | Platelet DG rel | TAAR1 ag | VLA-4 inh | TAAR1 antagonist | Rce1 inh
COc1ccc(C2Nc3ccccc3C(=O)N2Cc2ccccc2)cc1COc1ccccn1 (centres undefined) | -9 | 13 | 5 | 17 | +
OC(COc1ccccc1Cl)CN1CCN(CC(O)COc2ccccc2Cl)CC1 (centres undefined) | 1 | 29 | 14 | 50* | i
O=[N+]([O-])c1cnccc1NC1CCCCC1 | 1 | -1 | 2 | -12 | i
CS(=O)(=O)Nc1ccccc1C(=O)NCc1ccccc1Cl | 2 | 1 | 14 | -7 | +
Cc1cc(C)c(CSc2ncc(-c3ccc([N+](=O)[O-])cc3)[nH]2)c(C)c1 | 0 | 7 | -5 | 60* | i
C=CCOc1ccc(C=CC(=O)c2c(O)c(OC)c(OC)c(OC)c2OC)cc1 | x | 2 | x | 69* | x
O=C(Nc1ccc(C(=O)N2CCOCC2)cc1)c1cc(-c2cccnc2)nc2ccc(Br)cc12 | 7 | 20 | -9 | 53* | i
